# The sample as a whole holds a higher share of hits than the screen did.
# Pf gamet viab: late stage P. falciparum gametocyte viability inhibitors, primary screen, ATP luminescence, HTS; P. falciparum stage V gametocytes, 24 h; inhibition, % at 10.9 µM; hit rate 0.065% among 150,000;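 active means inhibition above the mean plus 3 SD of compounds within the control limits, set per campaign, cut at about 38% in these data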;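 further: 0% = DMSO wells and 100% = medium only without gametocytes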
# Biofilm kill mix: clotrimazole potentiators killing C. albicans biofilm, primary screen, 4-compound mixtures | C. albicans biofilm persisters + clotrimazole, fluorescence viability; primary screen in compound mixtures of four per well | inhibition, % at 7.6 µM | hit rate 0.02% among 120,000 | AID 1242, 2008;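 active means inhibition above 30.3% in the primary screen of four-compound pools, then above 30% when the compound was retested; inconclusive means passed the primary limit but could not be retested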;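 further: compounds exposed to preformed 24 h biofilms for 48 h; 0% = untreated biofilm control and 100% = clotrimazole plus chlorhexidine kill blank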
#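 System: C. albicans CAF4-2 wild-type biofilms; Medium: RPMI/MOPS medium, pH 7.0; Reagent: Clotrimazole, 50 µg/mL; Times: biofilm formation 24 h, compound exposure 48 h, 37 °C; Detection: 2-h Alamar Blue fluorescence, 535/590 nm excitation/emission; Evaluation: percent inhibition of biofilm viability.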
# ROMK primary: ROMK potassium channel modulators, primary screen, cell-based, thallium flux, MLSMR library; ATP-sensitive inward rectifier potassium channel 1 (Homo sapiens), P48048; Tet-inducible ROMK, thallium flux fluorescence; actives lie on both sides; B-score at 10 µM; hit rate 2% among 130,000; AID 1918, 2009;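 active means signal ratio slope over the read window, or its plate-corrected B-score, at least 3 SD from the plate mean, either direction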;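 further: B-score of the F/F0 ratio slope over 7 to 12 s after thallium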
# Target sequence (P48048 whole entry, looked up): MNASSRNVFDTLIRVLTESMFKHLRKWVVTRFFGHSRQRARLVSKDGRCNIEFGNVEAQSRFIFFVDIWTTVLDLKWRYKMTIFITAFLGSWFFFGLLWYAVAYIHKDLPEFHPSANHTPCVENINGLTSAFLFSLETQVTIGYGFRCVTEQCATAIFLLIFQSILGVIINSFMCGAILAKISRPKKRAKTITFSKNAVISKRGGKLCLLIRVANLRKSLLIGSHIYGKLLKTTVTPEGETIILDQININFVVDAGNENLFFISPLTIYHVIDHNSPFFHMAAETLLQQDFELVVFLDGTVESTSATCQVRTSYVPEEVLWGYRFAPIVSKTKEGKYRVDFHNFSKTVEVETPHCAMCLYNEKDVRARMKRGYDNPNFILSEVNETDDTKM
# ROMK hit retest: ROMK channel modulator hit retest, confirmation, cell-based, thallium flux, duplicate, resupplied hits. hit rate 54% among 3,000. AID 1917, 2009. normalized thallium flux (F/F0 slope) at 10 µM. shares compounds with ROMK primary. fluorescence ratio; hits give low values;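 active means Flux at 10 µM at least 3 SD below or above vehicle control mean in one or both replicates; inconclusive means no clear call, values can overlap the other calls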
# Numbers without * were called inactive; u = inconclusive; x = not tested or not shown.
SMILES,Pf gamet viab,Biofilm kill mix,ROMK primary,ROMK hit retest
COc1ccc(-c2ccc(SCC(=O)c3ccccc3)nn2)cc1OC,-5.0,4.1,0.556,x
CCOC(=O)c1ccc(NC(=S)Nc2ccc3[nH]c(=O)[nH]c3c2)cc1,3.7,0.7,x,x
Cc1nc(NS(=O)(=O)c2ccc(Cl)s2)c2c3c(sc2n1)CCCC3,-11.5,16.3,x,x
N=c1c2c(-c3ccccc3)c(-c3ccccc3)n(Cc3ccccc3)c2ncn1CCO,10.8,x,x,x
COc1ccc(C(=O)CN(CCC(=O)O)S(=O)(=O)c2ccc([N+](=O)[O-])cc2)cc1,-3.1,x,x,x
CCOC(=O)[C@H]1[C@H]2COc3ccc(Cl)cc3[C@@H]2N2C(=O)c3ccc(Cl)cc3NC(=O)[C@@]12C,17.3,x,x,x
CN1CCC(=O)N([C@H](CN=[N+]=[N-])Cc2ccccc2)CC1,6.9,x,x,x
O=C(NNC1=C(C(=O)C(F)(F)F)CCC1)c1cccc(Cl)c1,x,x,5.76*,0.0887
O=c1c2ccccc2c(C=Nc2ccc(O)cc2)c(O)n1Cc1ccccc1,4.4,10.1,-4.59*,0.0411*
COc1cccc(OCC(=O)NNC(=O)c2cccs2)c1,-22.2,x,0.949,x
COc1ccc(N(CC(=O)NN=C2CCCCCCC2)S(=O)(=O)c2ccccc2)cc1Cl,x,x,-0.418,x
Cc1ccc(CNC(=O)Cc2ccc(-n3c(=O)[nH]c4ccsc4c3=O)cc2)cc1,5.4,13.4,2.08,0.0953
COc1cc(OC)cc(C(=O)NCC2CCCN(Cc3cccc(C(C)=O)c3)C2)c1 (centres undefined),0.0,x,x,x
CC(C)CN=C(NS(=O)(=O)c1ccccc1)C(Cl)(Cl)Cl,-9.2,15.3,x,0.05*
O=C(O)c1ccc(Nc2nc(-c3cccnc3)nc3ccccc23)cc1,x,15.0,x,x
COC(=O)/C=C1\NCCNC1=O,7.5,19.6,x,x
Cc1ccccc1C1CC(=O)NC2=C1C(=O)CCC2 (centres undefined),-19.8,x,0.691,x
COc1ccc2c(C#N)c3ccccn3c2c1,x,5.3,-3.07*,0.045*
Cc1sc2nc(CN3CCN(c4ccc(O)cc4)CC3)[nH]c(=O)c2c1C,-11.2,5.3,x,x
CCC1=NN2C(=N)/C(=C\c3cccn3-c3ccc(OC)cc3)C(=O)N=C2S1,10.2,2.1,0.684,x
Cc1ccc(CC(=O)NCc2ccc(F)cc2)cc1,10.6,13.0,4.4*,0.0943
Cc1cc2c(ccc3c2no[n+]3[O-])nn1,x,x,2.67*,0.0715
CC1(C)Cc2c(C#N)c(SCc3ccccc3)nc(N3CCOCC3)c2CO1,x,x,-0.946,x
COC(=O)CSC1=C(C#N)C(=O)NC(c2ccccc2)S1 (centres undefined),x,x,-0.514,x
CCCCCc1cc(=O)oc2c(C(CCN3CCCC3)c3ccc(N(C)C)cc3)c(OC)cc(OC)c12 (centres undefined),-24.5,17.6,x,u
SMILES,Pf gamet viab,Biofilm kill mix,ROMK primary,ROMK hit retest
O=C(c1cccc([N+](=O)[O-])c1)c1ccc2c(c1)C(=O)N(c1c[nH]c(=O)[nH]c1=O)C2=O,x,26.8,0.197,x
NC(=O)C1CCN(C(=O)c2ccc3c(=O)n(Cc4ccco4)c(SCC(=O)c4ccc(F)cc4)nc3c2)CC1,x,25.0,2.78*,0.0917
O=C(O)c1ccccc1C(=O)NCCc1c(C(=O)O)[nH]c2ccc(Cl)cc12,-5.8,23.0,x,x
O=C(c1cc2nc(C3CC3)cc(C(F)(F)F)n2n1)N1CCCC1,3.7,x,6.86*,0.0785
COc1cc2oc3ccccc3c2cc1N(CC(=O)N(C)C)S(=O)(=O)c1ccc(C)cc1,-13.4,x,0.0103,x
Cc1cc(C(=O)NC(C)CCc2ccccc2)ccc1[N+](=O)[O-] (centres undefined),-6.6,x,x,x
Cc1ccc(NC(=O)CNC2CCS(=O)(=O)C2)cc1C (centres undefined),12.4,16.2,-0.861,x
COC(=O)COc1ccc(S(=O)(=O)NCc2ccc3c(c2)OCO3)cc1C,15.1,x,x,x
O=C(CN1C(=O)S/C(=C\C=C\c2ccccc2)C1=O)N1CCOCC1,-9.5,10.3,-0.865,x
CC1CCN(CC(=O)Nc2cccc(Cl)c2)CC1,-2.1,14.1,-0.1,x
CCOc1ccc(S(=O)(=O)Nc2nc3ccccc3nc2-n2ccc(=NC(=O)c3cccs3)cc2)cc1,x,19.9,-2.56*,0.0589*
COc1ccccc1/C=C/C1(C(=O)NC2CCCC2)CC(=O)N1c1ccc(F)cc1 (centres undefined),4.7,13.7,-2.67,x
CC(=O)c1c(C)[nH]c(C(=O)OCCCCN2C(=O)c3ccccc3C2=O)c1C,x,x,x,0.0609*
CC(=O)Nc1nc(CCN2C(=O)c3ccccc3C2=O)cs1,-30.5,23.8,0.161,x
CCCCn1c(=O)[nH]c(=O)c2c1nc(-c1ccc(C)c([N+](=O)[O-])c1)n2CC,-11.4,6.1,0.379,x
Cc1ccc(C(=O)N2CCN(c3ccc([N+](=O)[O-])cc3-n3cccc3)CC2)cc1,9.6,21.4,0.029,x
C=CCn1c(CSCc2ccc(C)cc2)nnc1SCC(=O)NCc1ccccc1,x,x,-1.91,x
CCCCC[C@H](O)/C=C/C1=C(CCCCCCC(=O)O)C(=O)CC1,x,17.3,x,0.0805
CCOC(=O)CN(C(=O)CNC(=O)c1cccs1)C(C(=O)NC1CCCC1)c1cccnc1 (centres undefined),x,x,-0.215,x
Cc1csc2c(N3CCN(C(=S)Nc4ccc(F)cc4F)CC3)ncnc12,-30.5,12.9,-3.3*,0.0609*
COc1ccc(S(=O)(=O)NNC(=O)c2ccc(-n3c(C)ccc3C)cc2)cc1,-0.7,12.7,x,x
CC(C)(C)n1nnnc1C(c1ccncc1)N1CCN(C2CCCCC2)CC1 (centres undefined),6.5,x,x,x
Cc1ccc(C)c(OCC(O)CN2CCC(CN3C(=O)c4cccc5cccc(c45)C3=O)CC2)c1 (centres undefined),6.9,5.9,-4.72*,u
Cn1c(=O)cc(SCC(=O)N2CCCC2)c2ccc(Cl)cc21,x,x,0.421,x
NN1C(=O)/C(=C\c2ccco2)SC1=S,22.9,11.5,x,x
SMILES,Pf gamet viab,Biofilm kill mix,ROMK primary,ROMK hit retest
Cc1ccc(N(CC(=O)NC(C)(C)C)C(=O)CS(=O)CC(=O)Nc2ccc3c(c2)OCO3)cc1 (centres undefined),x,2.5,0.278,x
O=C(NCc1ccco1)C1CC(c2ccccc2C(F)(F)F)=NO1 (centres undefined),x,14.5,x,x
CCCC1=NN2C(=N)/C(=C\c3ccc(SCc4ccco4)o3)C(=O)N=C2S1,x,x,-3.02*,0.0533*
O=C(O)Cc1csc(-c2ccc(F)cc2)n1,19.3,9.8,2.95*,u
COc1ccc(S(=O)(=O)N(C)C)cc1NC(=O)COC(=O)c1nc2nccc(C)n2n1,-2.1,1.3,x,0.0751
COC(=O)Cc1c(O)ccn(CCc2ccccc2)c1=O,20.7,21.0,0.406,x
CCOC(=O)Cn1c(=N)n(CCOc2ccc(OC)cc2)c2ccccc21,x,x,-2.62*,0.0601*
CN1CCS/C1=C/C=C1\SC(=S)N(CC(=O)O)C1=O,1.2,6.2,x,x
CC(C)CCN1CCN(C2CCN(c3ccccc3)CC2)CC1CCO (centres undefined),8.1,22.9,0.0697,x
COC(=O)c1cnn(-c2ccccc2)c1-n1cccc1C=O,x,7.4,-5.74*,0.0767
O=C1C2C3C=CC(C3)C2C(=O)N1c1ccc(Cc2ccncc2)cc1 (centres undefined),26.3,x,x,x
CC(C)(C)OC(=O)COc1cc(F)ccc1[N+](=O)[O-],-25.8,x,x,x
NC(=O)C1CCN(C(=O)c2ccc3c(=O)n(Cc4ccco4)c(SCC(=O)c4ccccc4)nc3c2)CC1,1.4,13.7,0.018,x

# From PubChem BioAssay
